Laboratory results reported in ChEMBL document CHEMBL4017491, “Phthalazino[1,2-b]quinazolinones as p53 Activators: Cell Cycle Arrest, Apoptotic Response and Bak-Bcl-xl Complex Reorganization in Bladder Cancer Cells” (J Med Chem, 2017).
Activity calls are given as the source filed them. No cut-off for these calls is given here.

Columns and labels:
J82 = test: Cell cycle arrest in human J82 cells assessed as accumulation at G2 phase at 5 uM after 48 hrs by propidium iodide staining based FACS analysis (reference value: 10.92 %); type: functional
In short: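 Cells treated with 1−10 μM for 48 h, trypsinized, and fixed in 70% ethanol. Stained with 50 μg/mL propidium iodide and phase distribution analyzed by flow cytometry. Mean ± SD from three independent measurements.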

T-24 [1] = test: Effect on p53 expression in human T24 cells up to 10 uM after 24 hrs by Western blot analysis; type: functional, cell-based
In short: (§1)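 T24 cells (3 × 10^5 per well) grown to 85–95% confluence, then exposed 24 h to 0–10 μM. Whole-cell extracts run on SDS-PAGE and blotted to nitrocellulose. Probed with the indicated antibodies and AP-linked anti-rabbit IgG, with ECL detection. Blots stripped and reprobed for β-actin as loading control.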

[2] = biological target: Cellular tumor antigen p53 (Homo sapiens) (UniProt P04637); test: Activation of p53 in human T24 cells assessed as increase in cyclinE-CDK2 complex formation up to 10 uM after 24 hrs by Western blot analysis; type: cell-based
Chain of Cellular tumor antigen p53 (Homo sapiens) (P04637 whole entry, looked up): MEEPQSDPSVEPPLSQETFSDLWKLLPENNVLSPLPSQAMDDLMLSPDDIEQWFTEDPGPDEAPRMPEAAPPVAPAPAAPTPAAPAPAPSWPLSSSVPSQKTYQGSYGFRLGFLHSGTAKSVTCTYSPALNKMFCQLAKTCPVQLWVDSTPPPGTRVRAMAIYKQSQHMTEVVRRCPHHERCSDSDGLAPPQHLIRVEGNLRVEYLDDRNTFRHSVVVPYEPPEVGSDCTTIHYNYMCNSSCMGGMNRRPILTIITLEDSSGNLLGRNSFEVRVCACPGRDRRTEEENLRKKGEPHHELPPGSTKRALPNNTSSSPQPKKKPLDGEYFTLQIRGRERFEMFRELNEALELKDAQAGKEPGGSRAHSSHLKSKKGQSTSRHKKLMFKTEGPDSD
In short: (§2)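 T24 cells, 3 × 10^5 per well, grown to 85−95% confluence, then exposed to 0−10 μM for 24 h. Whole-cell extracts in sample buffer run on SDS-polyacrylamide gels and transferred to nitrocellulose. Blots probed with primary antibodies and AP-linked anti-rabbit IgG, detected by ECL. Blots stripped and reprobed for β-actin as loading control.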

T-24 [3] = test: Cell cycle arrest in human T24 cells assessed as effect on cyclin D expression up to 10 uM after 24 hrs by Western blot analysis; type: functional, cell-based; in short: as §2
T-24 [4] = test: Induction of apoptosis in human T24 cells by Annexin V-FITC/propidium iodide based flow cytometric analysis; type: functional, cell-based
T-24 [5] = test: Induction of apoptosis in human T24 cells assessed as increase in […] level up to 10 uM after 24 hrs by Western blot analysis; type: functional, cell-based; in short: as §1
NCI-H460 = test: Antiproliferative activity against human NCI-H460 cells by MTT assay; type: functional, cell-based
In short: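 Cell lines cultured in RPMI 1640 with 10% FBS. Viability read by MTT (5 mg/mL, 4 h at 37 °C), with formazan dissolved in DMSO and absorbance taken at 490 nm. Viability (%) = A490 treated / A490 control × 100. IC50 taken from dose-response curves, from three independent experiments each run in triplicate.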

HepG2 [6] = test: Antitumor activity against human HepG2 cells xenografted in BALB/C nude mouse assessed as tumor growth inhibition at 6 mg/kg, ip administered every 2 days for 16 days relative to control; type: functional; conditions: read-out: TGI
In short: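 Male BALB/C nude mice, 6 weeks old, given subcutaneous flank injection of 5 × 10^6 HepG2 cells; tumors of 80−200 mm3 randomized, n = 6/group. Dosing ip every other day, vehicle 5% DMSO in saline (v/v). Tumor length and width measured three times a week, volume V = lw2/2; growth inhibition expressed versus vehicle group. Body weight also recorded.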

HepG2 [7] = test: Antitumor activity against human HepG2 cells xenografted in BALB/C nude mouse assessed as tumor growth inhibition at 12 mg/kg, ip administered every 2 days for 16 days relative to control; type: functional; conditions: read-out: TGI
In short: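 Male BALB/c nude mice, 6 weeks old, given subcutaneous flank injections of 5 × 10^6 HepG2 cells. Mice with 80−200 mm3 tumors randomized, n = 6 per group, and dosed ip every other day with 6 or 12 mg/kg. Vehicle 5% DMSO in saline; HCPT 6 mg/kg as positive control. Tumor volume (lw²/2) and body weight measured three times weekly.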

T-24 [8] = test: Antitumor activity against human T24 cells xenografted in BALB/C nude mouse assessed as tumor growth inhibition at 6 mg/kg, ip administered every 2 days for 16 days relative to control; type: functional; conditions: T-24, ip, read-out: TGI
Mus musculus [9] = test: Toxicity in BALB/C nude mouse xenografted with human HepG2 cells at 6 to 12 mg/kg, ip administered every 2 days for 16 days; type: organism-based; conditions: in vivo
In short: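 Male BALB/C nude mice with HepG2 flank xenografts, n = 6/group. Given ip 6 or 12 mg/kg every 2 days in 5% DMSO/saline; vehicle and HCPT 6 mg/kg as controls. Clinical signs, food intake and body weight monitored; tumour size and weight measured three times weekly.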

Escherichia coli [10] = test: Induction of conformational change in Escherichia coli pBR322 DNA at 1 to 10 uM after 1 hr by DNA relaxation assay
In short: (§3)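 Plasmid pBR322 incubated 1 h with 1–10 μM in 5 mM Tris-HCl, 50 mM NaCl, pH 7.2. Samples run on 1.5% agarose and stained with 0.5 μg/mL ethidium bromide. Lane controls: 1% DMSO (negative) and ethidium bromide (positive).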

Escherichia coli [11] = test: Induction of DNA damage in Escherichia coli pBR322 DNA assessed as effect on mobility rate at 1 to 10 uM after 1 hr by DNA relaxation assay; in short: as §3
T-24 [12] = test: Induction of DNA damage in human T24 cells assessed as gammaH2AX level up to 10 uM by immunoblot analysis; type: functional, cell-based
T-24 [13] = test: Effect on cell cycle distribution in human T24 cells assessed as early apoptotic cells at 1 uM after 1 hr by Annexin V-FITC/propidium iodide staining based FACS analysis relative to control; type: functional
T-24 [14] = test: Effect on cell cycle distribution in human T24 cells assessed as late apoptotic cells at 1 uM after 1 hr by Annexin V-FITC/propidium iodide staining based FACS analysis relative to control; type: functional
T-24 [15] = test: Effect on cell cycle distribution in human T24 cells assessed as live cells at 5 uM after 1 hr by Annexin V-FITC/propidium iodide staining based FACS analysis (reference value: 98.3%); type: functional
T-24 [16] = test: Effect on cell cycle distribution in human T24 cells assessed as late apoptotic cells at 10 uM after 1 hr by Annexin V-FITC/propidium iodide staining based FACS analysis relative to control; type: functional
T-24 [17] = test: Effect on cell cycle distribution in human T24 cells assessed as late necrotic cells at 10 uM after 1 hr by Annexin V-FITC/propidium iodide staining based FACS analysis (reference value: 1.71%); type: functional
T-24 [18] = test: Induction of apoptosis in human T24 cells assessed as live cells at 10 uM by Annexin V-FITC/propidium iodide based flow cytometric analysis (reference value: 89.5%); type: functional
T-24 [19] = test: Induction of apoptosis in human T24 cells assessed as early apoptotic cells at 10 uM by Annexin V-FITC/propidium iodide based flow cytometric analysis (reference value: 1.79%); type: functional
T-24 [20] = test: Induction of apoptosis in human T24 cells assessed as activation of caspase-3 at 1 uM by FITC-DEVD-FMK based flow cytometric analysis (reference value: 2.8%)
Mus musculus [21] = test: Down regulation of Bak expression in BALB/C nude mouse xenografted with human T24 cells at 6 to 12 mg/kg, ip administered every 2 days for 16 days by immunoblot analysis

Q: Which Activity (J82) does the source give for `CN(C)CCNc1nn2c(=O)c3cc(Br)ccc3nc2c2ccccc12` here?
A: 38.21%

Q: What about the Activity (T-24 [1]) of the same compound?
A: inactive

Q: And the Activity [2]?
A: Active

Q: And the Activity (T-24 [3])?
A: inactive

Q: And the Activity (T-24 [4])?
A: Dose-dependent effect

Q: And the Activity (T-24 [5])?
A: Active

Q: What about the IC50 (NCI-H460) of the same compound?
A: 5.03 µM

Q: What about the inhibition in vivo at 6 mg/kg (HepG2 [6]) of the same compound?
A: 43.6%

Q: What about the inhibition in vivo at 12 mg/kg (HepG2 [7]) of the same compound?
A: 61.3%

Q: What about the inhibition in vivo at 6 mg/kg (T-24 [8]) of the same compound?
A: 44.8%

Q: And the Activity (Mus musculus [9])?
A: Non-Toxic

Q: What about the Activity (Escherichia coli [10]) of the same compound?
A: inactive

Q: And the Activity (Escherichia coli [11])?
A: inactive

Q: What about the Activity (T-24 [12]) of the same compound?
A: inactive

Q: What about the Activity (T-24 [13]) of the same compound?
A: 0%

Q: And the Activity (T-24 [14])?
A: 0%

Q: And the Activity (T-24 [15])?
A: 89.4%

Q: What about the Activity (T-24 [16]) of the same compound?
A: 0%

Q: And the Activity (T-24 [17])?
A: 13.4%

Q: What about the Activity (T-24 [18]) of the same compound?
A: 21.8%

Q: What about the Activity (T-24 [19]) of the same compound?
A: 29.4%

Q: And the Activity (T-24 [20])?
A: 7%

Q: And the Activity (Mus musculus [21])?
A: Active
